TMEM16A inh – inhibitors of mouse TMEM16A calcium-activated chloride channel | HEK293 TMEM16A/YFP iodide influx fluorescence, ionomycin | normalized B-score (activity score, 25-100; higher = stronger inhibition) at 10 µM | hit rate 1.2% among 310,000;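 active = ratio plate-corrected score three or more library SD toward inhibition, starting fluorescence score within five deviations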;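 also: score derived from kinetic fluorescence span divided by baseline fluorescence per well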
CHT inh – inhibits the human high affinity choline transporter; CHT-expressing cells, membrane potential dye, choline response; stronger effect = lower value; B-score at 10 µM; hit rate 0.86% among 310,000;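 active = B-score over 3 SD under the library average, and starting fluorescence ratio not unusually high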;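 also: choline stimulus applied at its EC90 after an EC20 pre-addition; B-score computed on integrated fluorescence ratio after choline addition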
Target sequence (Q9GZV3 whole entry, looked up): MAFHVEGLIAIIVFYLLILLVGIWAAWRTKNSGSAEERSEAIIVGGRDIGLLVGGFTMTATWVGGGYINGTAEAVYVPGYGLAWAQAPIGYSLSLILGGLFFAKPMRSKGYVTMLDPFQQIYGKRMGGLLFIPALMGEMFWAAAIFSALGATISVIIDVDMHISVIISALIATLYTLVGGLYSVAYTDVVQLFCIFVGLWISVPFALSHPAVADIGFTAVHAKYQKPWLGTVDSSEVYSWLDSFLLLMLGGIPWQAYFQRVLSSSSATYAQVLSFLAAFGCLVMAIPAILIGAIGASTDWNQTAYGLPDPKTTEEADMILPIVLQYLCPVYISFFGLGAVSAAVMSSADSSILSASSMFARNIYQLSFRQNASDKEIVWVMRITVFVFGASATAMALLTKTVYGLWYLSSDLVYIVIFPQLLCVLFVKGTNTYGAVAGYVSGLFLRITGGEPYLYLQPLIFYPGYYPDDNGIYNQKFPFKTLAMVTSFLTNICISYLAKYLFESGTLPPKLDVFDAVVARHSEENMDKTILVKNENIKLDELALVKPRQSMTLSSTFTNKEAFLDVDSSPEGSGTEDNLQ
CHT allo act – allosteric activators of human choline transporter CHT. CHT-expressing cells, membrane potential dye, choline EC20; stronger effect = higher value; LV-AA mutant CHT in HEK293 cells. AID 488977. Q9GZV3. hit rate 0.49% among 310,000. B-score at 10 µM;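 active = initial fluorescence not abnormally high and integrated response B-score, plate-corrected, over 3 SD above library mean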
IMP-1 inhibitor – inhibitors of Pseudomonas aeruginosa IMP-1 metallo-beta-lactamase; purified IMP-1, nitrocefin hydrolysis, epi-absorbance fluorescence; inhibition, % at 5.6 µM; hit rate 0.45% among 290,000; AID 1556;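 active = inhibition above the mean plus 3 SD of all compounds in the same screening run, cut at about 4.5% in these data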;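 also: 0% = IMP-1 with DMSO and 100% = DMSO wells lacking enzyme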
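Assay system: purified recombinant IMP-1 beta-lactamase. Input: IMP-1 0.2 nM before substrate addition. Buffer or medium: Zinc- and detergent-supplemented HEPES buffer, pH 7.1. Schedule: 25 °C, 15 min preincubation, 25 min reaction. Signal: Epi-absorbance fluorescence, 480 nm excitation, 530 nm emission. Evaluation: percent inhibition from optical density relative to buffer-blank wells.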
ANO1 activ – activates or potentiates the mouse TMEM16A chloride channel; Q8BHY3; AID 623877; hit rate 0.3% among 340,000; B-score at 10 µM; HEK293 TMEM16A/YFP-H148Q/I152L, iodide quench fluorescence; stronger effect = lower value;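 active = fluorescence-ratio B-score plate-corrected deviation score at least 3 library SD below zero, with starting fluorescence score within 5 deviations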;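 also: channel opened by trigger with iodide after compound preincubation; score built on the fluorescence ratio of max minus min over baseline; more negative score means more quench and so TMEM16A activation or potentiation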
VIM-2 inh – blocks Pseudomonas aeruginosa VIM-2 metallo-beta-lactamase; purified VIM-2, nitrocefin hydrolysis, epi-absorbance fluorescence; inhibition, % at 5.6 µM; hit rate 0.89% among 290,000;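 active = inhibition above the mean of all tested compounds plus 3 SD, cutoff set per screening run, cut at about 7.5% in these data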;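 also: red hydrolysis product quenches plate fluorescence so inhibitors raise well fluorescence; 0% = enzyme with DMSO and 100% = DMSO without enzyme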
Starred values were filed as active, the others as inactive; i = inactive; x = no result shown. Hits are enriched below; roughly 3.4% of the tested compounds scored in any of these assays.

SMILES	TMEM16A inh	CHT inh	CHT allo act	IMP-1 inhibitor	ANO1 activ	VIM-2 inh
O=C(Nc1cccc(Cl)c1)N1CCN2C(=O)c3ccccc3C12c1ccccc1 (stereo unspecified)	25*	i	i	-2	i	-1
CC1C(=O)N2CCCc3cc(NC(=O)C(=O)NCc4ccccn4)cc1c32 (stereo unspecified)	i	i	i	x	i	x
O=C(COC(=O)CN1C(=O)C2CCCCC2C1=O)NCc1ccc(Cl)cc1Cl (stereo unspecified)	x	x	x	x	i	x
CS(=O)(=O)c1sc(C#N)c2c1C(=O)CC(c1ccccc1)C2 (stereo unspecified)	i	-7.1*	i	-4	-11*	-3
CC1CCCC(NC(=O)COC(=O)[C@@H](NC(=O)c2ccc(F)cc2)C(C)C)C1C (stereo partly specified)	x	x	x	x	i	x
O=C(NNC(=O)c1cc(-c2ccccc2)nc2ccccc12)Nc1cccc(Cl)c1	100*	i	i	-2	i	-3
CC1CCN(c2ccccc2NC(=S)NC(=O)C(C)(C)C)CC1	i	i	i	6.3*	i	0
CC(C)[C@H](NS(=O)(=O)c1cccc(C(F)(F)F)c1)C(=O)OCC(=O)NC(=O)NCc1ccco1	x	x	x	x	i	x
COc1ccc(/C=N/NC(=O)C(N)=O)c(OC)c1OC	i	i	i	8.4*	i	-2
COc1ccc(OCC(=O)NNC(=O)C2CCN(c3ncnc4sc(C)c(C)c34)CC2)cc1	x	x	x	x	i	x
C[C@H](CO)N1C[C@H](C)[C@@H](CN(C)S(=O)(=O)c2cccs2)Oc2c(NS(=O)(=O)c3ccccc3)cccc2C1=O	x	x	x	x	i	x
O=C(NCCO)Nc1ccc2nc(-c3ccco3)c(-c3ccco3)nc2c1	i	i	i	6.4*	x	4
O=C(c1ccc(Cl)c(S(=O)(=O)N2CCOCC2)c1)N1CCc2ccccc2C1	x	x	x	x	i	x
COC(=O)c1ccc(NC(=O)c2ccc(C)cc2)o1	i	i	i	5.5*	i	-1
COc1ccc(CC2(CO)CCN(Cc3cc4ccccc4o3)CC2)cc1	25*	i	i	0	i	-1
CC1C/C(=N/NC(=O)c2cccc(F)c2)c2ccc(O)cc2C1 (stereo unspecified)	i	i	i	-3	i	-2
Nn1c(SCC(=O)Nc2cccc(S(N)(=O)=O)c2)nnc1C1CC1	i	i	i	0	i	1
COc1ccc(-c2cc(=O)oc3cc(OC(C)C(=O)O)ccc23)cc1 (stereo unspecified)	i	i	i	-2	i	2
Cc1cc(N2CCOCC2)nc2ccc(NC(=O)CCC(=O)N3CCC(C)CC3)cc12	i	i	i	0	i	-3
O=C1c2ccccc2S(=O)(=O)c2cc(C(=O)N(c3ccccn3)c3ccccn3)ccc21	i	i	i	-3	-7.5*	-3
O=[N+]([O-])c1cc(S(=O)(=O)Nc2cccc(C(F)(F)F)c2)ccc1-n1nnc2ccccc21	100*	i	i	0	i	0
CCCCCC(=O)Nc1ccc(N2CCN(C(=O)CCC)CC2)cc1	100*	i	i	-3	i	-1
NNC(=O)c1nc[nH]c1C(=O)Nc1ccccn1	i	i	i	7.6*	i	-3
CCCn1c(SCC(=O)Nc2cccc(S(=O)(=O)NC3=NCCCCC3)c2)nc2ccccc2c1=O	i	i	i	0	i	1
CC1CCCCC12NC(=O)N(CC(=O)c1ccc(Cl)s1)C2=O (stereo unspecified)	i	i	i	-2	i	-2
CC(C)(C)NC(=O)COC(=O)c1ccccc1Nc1ccc(SC(F)F)cc1	i	i	i	2	i	-2
C(=N\Nc1nc(Nc2ccccc2)nc(N2CCOCC2)n1)/c1c[nH]c2ccccc12	25*	i	i	-2	x	-5
O=C(c1cccc(C(F)(F)F)c1)C1CCCN(C(=O)CN2CCOC2=O)C1 (stereo unspecified)	i	i	i	-2	i	-2

Source: PubChem BioAssay (several laboratories)
